The sample as a whole holds a higher share of hits than the screen did.
NALP1 yeast inh: blocks the NALP1 inflammasome reconstituted in yeast | 0.61% of 280,000 active | inhibition, % at 10 µM | S. cerevisiae NALP1/ASC/caspase-1 growth, X-gal OD620, 72 h | AID 2071; in the data active = inhibition mostly above about 24%, no sharp cut-off; inactive = mostly below about 32%
PolyA inh: yeast polyadenylation inhibition. S. cerevisiae SKY197-pL101 polyadenylation reporter, beta-gal luminescence; efflux-impaired pdr1/pdr3 knockout yeast; score 100 = 6 SD above DMSO. activity score, % at 12 µM. 0.02% of 300,000 active. AID 1875;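 active = lowest replicate activity score at least 50, where 100 means six control SD above control mean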;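 also: yeast exposed to compound for 9 h at 30 °C; higher score means more reporter readthrough which indicates perturbed polyadenylation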
L major viab: reduces viability of Leishmania major promastigotes; resazurin fluorescence viability; inhibition, % at 10 µM; 9% of 200,000 active; AID 1063; in the data active = inhibition above about 50%;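 also: promastigotes grown with compound for 44 hours at 28 °C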
NALP3 yeast inh: blocks the NALP3 inflammasome reconstituted in yeast; AID 2825; 0.39% of 330,000 active; inhibition, % at 10 µM; Yeast reconstituted NLRP3/ASC/caspase-1, beta-gal luminescence, 24 h;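 active = inhibition of 50% or more; inactive = inhibition below 50%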;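 also: plate controls were induced DMSO wells for no effect and uninduced yeast grown without galactose for full effect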
Calb FLC: affects C. albicans growth with fluconazole | C. albicans CaCi-2 + fluconazole, Alamar Blue growth, 48 h | growth inhibition, % (test concentration not listed) | 0.57% of 300,000 active;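 active = growth inhibition above about 58% in most replicates, limit read from the data, passing the limit was not always enough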;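 also: all wells also contain fluconazole at 8 µg/ml as a sub-toxic cotreatment; 0% = median of DMSO wells and 100% = median of geldanamycin control wells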
T cruzi inh: blocks replication of Trypanosoma cruzi | T. cruzi beta-gal in NIH3T3, luminescence, 90 h | inhibition, % (no concentration beside the values) | 1.4% of 300,000 active;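 active = mean inhibition across valid replicates above about 55%, limit read from the data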;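 also: signal also drops with host cell toxicity which is not excluded here; 0% = plate median of DMSO wells and 100% = zero luminescence signal; higher percent means less beta-gal luminescence so fewer parasites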
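Assay system: NIH/3T3 host cells with β-galactosidase reporter T. cruzi; input: 5,000 host fibroblasts per well; compound: single 50 nL compound addition per well in DMSO; timing: ≥90 h infection period, 3 h prior cell attachment; measured by: GalScreen β-gal luminescence, detergent lysis, 60 min; evaluation: percent inhibition of parasite-derived β-gal signal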
Numbers without * were called inactive; ? = inconclusive; . = no result shown.

SMILES | NALP1 yeast inh | PolyA inh | L major viab | NALP3 yeast inh | Calb FLC | T cruzi inh
Cc1cc(N2CCOCC2)n2nc(C)c(-c3ccc(Cl)cc3)c2n1 | 19 | -36 | . | 4 | -4 | 1
C#CCSc1nnc(CSc2nc3ccccc3s2)n1-c1ccccc1 | 12 | -8 | 50* | 16 | -1 | 13
Cc1ccccc1N=C/C=C1\N(C)c2ccccc2C1(C)C | 50 | 20 | 97* | 13 | -3 | 7
Cc1ccc(S(=O)(=O)N(C)CC(=O)OCC(=O)NCCc2ccc(S(N)(=O)=O)cc2)cc1 | . | . | . | 10 | . | .
COc1ccc(C=O)cc1Cn1ccnc1C | 8 | 18 | -6 | 8 | -11 | 4
COc1cc(NC(=O)c2ccc([N+](=O)[O-])o2)ccc1NC(=O)c1cccs1 | 12 | 6 | 100* | 25 | -4 | 86*
COc1ccc(C2c3cc(OC)c(OC)cc3CCN2S(C)(=O)=O)cc1OC (configuration not stated) | 9 | . | -1 | 4 | -1 | -11
CN(C)CCCNC(=O)c1cc2c3ccccc3n(C)c2s1 | 20 | -11 | 91* | 1 | ? | 74*
CC[n+]1c(/C=C2\C=C(C)CC(C)(C)C2)sc2ccccc21 | -4 | -2 | 100* | 16 | -11 | 46
O=C(Nc1ccc(NC(=O)c2cccc([N+](=O)[O-])c2)cc1)c1cccc([N+](=O)[O-])c1 | 12 | 3 | . | 3 | 12 | 19
O=C(CCNS(=O)(=O)c1ccccc1)NNC(=O)C1COc2ccccc2O1 (configuration not stated) | . | 10 | . | 9 | 7 | -12
CN1CCN(C(=O)CCN2C(=O)/C(=C/c3ccc(F)cc3)SC2=S)CC1 | 9 | -16 | . | 2 | -22 | -30
COc1ccc(CN2CCN(CCCc3ccccc3)C(CCO)C2)c(O)c1 (configuration not stated) | 18 | -6 | . | 19 | -7 | -1
NNC(=S)NCc1cccnc1 | 74* | 5 | -8 | 7 | 0 | -6
CN(C(=O)COC(=O)c1ccc2c(c1)OCCO2)c1ccccc1 | 14 | 2 | 0 | 3 | 9 | -2
CC(C)(C)[C@@H]1COC(=O)[C@H](Cc2ccc(F)cc2)C/C=C\C[C@@H](CC(=O)N(CCO)Cc2ccccc2)C(=O)N1 | . | . | . | 10 | . | .
COc1cc(OC)c(C2C(C#N)=C(C)NC(C)=C2C#N)c(C(=O)O)c1 | 6 | -13 | . | 11 | -14 | -1
COc1ccc(CC(=O)Nc2cccc(/C(C)=N/NC(=O)C3(C)CC3(Br)Br)c2)cc1 (configuration not stated) | 15 | 5 | . | 16 | 0 | 8
Cc1cccnc1Nc1nc(-c2ccc(O)c(O)c2)cs1 | 6 | 7 | 58* | 23 | -4 | -13
CCC1=NN(C(=O)c2ccccc2O)C(O)(c2ccccc2)C1 (configuration not stated) | 7 | 19 | . | 23 | 107* | -16
CC(OC(=O)c1cccnc1Cl)C(=O)NCc1ccccc1 (configuration not stated) | . | . | . | -4 | . | .
O=[N+]([O-])c1ccc(/C=N/n2c(CO)nc3ccccc32)s1 | 28 | -8 | 100* | 13 | 25 | 67*
CC(C)NC(=O)NC(=O)COc1ccc(Br)cc1Br | 24 | 2 | 67* | 18 | -34 | -6
O=C(COC(=O)c1cc(-c2cccc3ccccc23)nc2ccccc12)NC1CCS(=O)(=O)C1 (configuration not stated) | 20 | -11 | 69* | 0 | 40 | -11
COCC(=O)NNC(=S)Nc1cccc(C)c1C | -31 | 0 | -10 | 8 | -15 | -2
SMILES | NALP1 yeast inh | PolyA inh | L major viab | NALP3 yeast inh | Calb FLC | T cruzi inh
CCCCc1ccc(C2C3=C(CC(C)(C)CC3=O)NC3=C2C(=O)c2ccccc23)cc1 (configuration not stated) | 8 | 2 | 99* | 18 | -1 | 36
COc1ccc(-c2csc(/C(C#N)=C\c3ccc(O)c([N+](=O)[O-])c3)n2)cc1OC | 8 | 3 | . | 31 | 16 | 11
COc1cc(CO)cc(Br)c1OCC(=O)N1CCCCC1 | 0 | ? | -1 | 22 | 22 | -5
Cc1cc(=O)n2[nH]c(-c3ccccc3)cc2n1 | 30 | -6 | 0 | 16 | 7 | -11
Cc1ccc(NC2CCCN(C(=O)c3ccoc3C)C2)cc1C (configuration not stated) | 12 | -19 | . | 14 | -8 | 6
Clc1ncccc1-c1nc2ccccc2n1Cc1ccccc1 | -3 | -15 | 94* | -1 | 5 | 2
CC1CCN(c2nc3ccccc3nc2C(C#N)C(=O)OC2CCCCC2)CC1 (configuration not stated) | 20 | -7 | 37 | -5 | 23 | 7
CC(C)c1ccc(S(=O)(=O)N2CCCCC2)cc1 | 6 | -11 | 18 | -11 | -5 | 14
COc1ccc(C(=O)N2CCOC2CNC(=O)C(=O)NCCc2ccccc2OC)cc1 (configuration not stated) | 5 | -5 | . | 0 | -1 | -4
CCCCOc1ccc(C(O)C(CN2CCCCC2)c2ccccc2)cc1 (configuration not stated) | 4 | -15 | 70* | 17 | -2 | 13
C/C(=C\C(=O)c1cccnc1)Nc1ccc(O)cc1 | 2 | -9 | 99* | 1 | -12 | -16
Cc1noc(C)c1Cn1nc(C(=O)O)c2ccccc2c1=O | 27 | 9 | -2 | 14 | 32 | -4
COC(=O)C1=C(C)NC(=S)NC1c1ccco1 (configuration not stated) | 19 | 0 | -2 | 10 | -5 | -14
CCOC(=O)c1cc(C#N)c(N2CCN(c3ccc(OC)cc3)CC2)[nH]c1=O | 0 | -1 | -2 | 39 | 92* | -13
CCN(CC)c1ccc(C2Nc3cccc4cccc(c34)N2)cc1 | 14 | 3 | . | 24 | -11 | -13
O=C(Cc1ccccc1F)Nc1nc(-c2ccc(F)c(F)c2)cs1 | 29 | -8 | . | 21 | -30 | 12
Cc1nn(-c2ccccc2)c(Cl)c1C(=O)NCCCCNC(=O)c1c(C)nn(-c2ccccc2)c1Cl | 14 | -5 | 8 | 16 | -2 | -1
Cc1ccc2nsnc2c1NC(=O)CCc1ccccc1 | 34 | 8 | -7 | 19 | -26 | -13
COc1ccccc1CC(=O)Nc1ccc(S(=O)(=O)N(C)C2CCN(C)CC2)cc1 | . | . | . | 13 | . | .
CCC(CO)NCc1ccc(OCC(=O)Nc2cccc(C(F)(F)F)c2)c(OC)c1 (configuration not stated) | 18 | 4 | 95* | 0 | -2 | -8
Cc1ccc(-n2c(C)cc(C(=O)COC(=O)C3=NNC(=O)CC3)c2C)cc1 | 5 | -7 | 95* | 0 | 0 | 7

From PubChem
